Test results from ChEMBL document CHEMBL1123566, “Synthesis and cardiac electrophysiological activity of 2- and 3-[(substituted phenyl)alkyl]quinuclidines. Structure-activity relationships” (1987).
Values joined by “and” are separate entries in the source; they are usually repeats but may differ in a detail not shown here. Identical values can stand only once.

Key:
Canis familiaris [1] = species: Canis familiaris; assay: In vitro electrophysiological evaluation in canine cardiac Purkinje fibres reported as % change for action potential duration at 10 uM at 1-100 uM concentration range; format: functional, Canis lupus familiaris, Purkinje fiber
Outline: (§1)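 Canine cardiac Purkinje fibres, intracellular microelectrode recording, paced at a basic cycle length of 1 s. APD95 and Vmax read simultaneously. Compound: 10 mM stock in deionized water, diluted into Tyrode's solution, tested over the stated concentration range. Each fibre used once as its own control. Result is % change from control, given at 10 µM or as the maximum with its concentration. M = <10% decrease or an increase in Vmax.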

Canis familiaris [2] = species: Canis familiaris; assay: In vitro electrophysiological evaluation in canine cardiac Purkinje fibres reported as maximum percent change Vmax concentration range of 0.1-100 uM; Minimal (<10% decrease or increase in V max).; format: functional; details: Canis lupus familiaris; Purkinje fiber; outline: as §1
Canis familiaris [3] = species: Canis familiaris; assay: In vitro electrophysiological evaluation in canine cardiac ventricular muscle reported as % change for conduction time(CT) at 10 uM at 0.1-10 uM concentration range; Minimal (<10% decrease or increase in CT).; format: functional, Canis lupus familiaris, Muscle tissue
Canis familiaris [4] = species: Canis familiaris; assay: In vitro electrophysiological activity in canine cardiac occurred is 10 uM; format: functional, Canis lupus familiaris, Heart
Canis familiaris [5] = species: Canis familiaris; assay: In vitro electrophysiological evaluation in canine cardiac Purkinje fibres reported as percent change Vmax at 10 uM at concentration range of 0.1-100 uM; Minimal (<10% decrease or increase in V max).; format: functional, organism-based; details: Canis lupus familiaris, Purkinje fiber; outline: as §1
Canis familiaris [6] = species: Canis familiaris; assay: In vitro electrophysiological evaluation in canine cardiac ventricular muscle reported as maximum % change for conduction time(CT) at 0.1-10 uM concentration range; Minimal (<10% decrease or increase in CT).; format: functional, Canis lupus familiaris, Muscle tissue
Outline: (§2)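 Canine right ventricle and papillary muscle strips in oxygenated Tyrode's solution, fitted with stimulating and recording electrodes. The extra-stimulus conduction-interval method was adapted for in vitro use. FRP and CT were read from a conduction-interval curve before and after various compound concentrations, and expressed as percent change from control. Compounds were taken from 10 mM deionized-water stock into Tyrode's. Each strip was used once as its own control.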

Canis familiaris [7] = species: Canis familiaris; assay: In vitro electrophysiological evaluation in canine cardiac ventricular muscle reported as % change for the functional refractory period (FRP) at 10 uM at concentration range of 0.1-10 uM; design: species or system Canis lupus familiaris, Muscle tissue; outline: as §2
Canis familiaris [8] = species: Canis familiaris; assay: In vitro electrophysiological evaluation in canine cardiac Purkinje fibres reported as % change for action potential duration at a concentration of 10 uM; format: functional, Canis lupus familiaris, Purkinje fiber; outline: as §1
Canis familiaris [9] = species: Canis familiaris; assay: In vitro electrophysiological activity in canine cardiac occurred is 100 uM; format: functional, Canis lupus familiaris, Heart
Canis familiaris [10] = species: Canis familiaris; assay: In vitro electrophysiological evaluation in canine cardiac Purkinje fibres reported as percent change Vmax at 10 uM at concentration range of 1-100 uM; Minimal (<10% decrease or increase in V max).; format: functional; details: Canis lupus familiaris, Purkinje fiber; outline: as §1
Canis familiaris [11] = species: Canis familiaris; assay: In vitro electrophysiological evaluation in canine cardiac ventricular muscle reported as maximum % change for functional refractory period (FRP) at 0.1-10 uM concentration range; concentration at which it occurred is 10 uM; design: species or system Canis lupus familiaris, Muscle tissue; outline: as §2
Canis familiaris [12] = species: Canis familiaris; assay: In vitro electrophysiological evaluation in canine cardiac Purkinje fibres reported as maximum percent change Vmax concentration range of 1-100 uM; Minimal (<10% decrease or increase in V max).; format: functional; details: Canis lupus familiaris; Purkinje fiber; outline: as §1
Canis familiaris [13] = species: Canis familiaris; assay: In vitro electrophysiological evaluation in canine cardiac ventricular muscle reported as % change for the functional refractory period (FRP) at 10 uM at concentration range of 0.1-100 uM; design: species or system Canis lupus familiaris, Muscle tissue; outline: as §2
Canis familiaris [14] = species: Canis familiaris; assay: In vitro electrophysiological evaluation in canine cardiac Purkinje fibres reported as % change for action potential duration at 10 uM at 0.1-100 uM concentration range; format: functional, Canis lupus familiaris, Purkinje fiber; outline: as §1
Canis familiaris [15] = species: Canis familiaris; assay: In vitro electrophysiological evaluation in canine cardiac occurred is 100 uM; format: functional; details: Canis lupus familiaris; Heart
Canis familiaris [16] = species: Canis familiaris; assay: In vitro electrophysiological evaluation in canine cardiac ventricular muscle reported as % change for conduction time(CT) at 10 uM at 0.1-100 uM concentration range; Minimal (<10% decrease or increase in CT).; format: functional, Canis lupus familiaris, Muscle tissue
Canis familiaris [17] = species: Canis familiaris; assay: In vitro electrophysiological evaluation in canine cardiac ventricular muscle reported as maximum % change for functional refractory period (FRP) at 0.1-100 uM concentration range; concentration at which it occurred is 100 uM.; design: species or system Canis lupus familiaris, Muscle tissue; outline: as §2
Canis familiaris [18] = species: Canis familiaris; assay: In vitro electrophysiological evaluation in canine cardiac ventricular muscle reported as maximum % change for conduction time(CT) at 0.1-100 uM concentration range; Minimal (<10% decrease or increase in CT).; format: functional, Canis lupus familiaris, Muscle tissue; outline: as §2

Structure (SMILES) | APD95 (Canis familiaris [1]) | Vmax (Canis familiaris [2]) | CT (Canis familiaris [3]) | APD95 (Canis familiaris [4]) | Vmax (Canis familiaris [5]) | CT (Canis familiaris [6]) | FRP (Canis familiaris [7]) | APD95 (Canis familiaris [8]) | APD95 (Canis familiaris [9]) | Vmax (Canis familiaris [10]) | FRP (Canis familiaris [11]) | Vmax (Canis familiaris [12]) | FRP (Canis familiaris [13]) | APD (Canis familiaris [14]) | APD95 (Canis familiaris [14]) | Vmax (Canis familiaris [15]) | CT (Canis familiaris [16]) | FRP (Canis familiaris [17]) | CT (Canis familiaris [18])
CC(=O)C(CC1C(=O)C2CCN1CC2)C(=O)c1ccccc1.Cl (stereo not given) | -5% | < 10% | <10% | -6% | < 10% | <10% | 14% | -6% | -19% | < 10% | 20% | – | – | – | – | – | – | – | –
CS(=O)(=O)Nc1ccc(C(=O)CCC2C(=O)C3CCN2CC3)cc1.Cl (stereo not given) | 5% | < 10% | – | – | < 10% | – | – | 16% | 36% and 18% | < 10% | – | < 10% | 18% and 12% and 13% | 24% | -1% and 10% | -24% | <10% | 32% and 21% and 24% | <10%
